# From PubChem
# KCNK3 inh – human KCNK3 channel inhibition, primary screen; O14649; CHO-KCNK3 thallium flux, FluxOR fluorescence; hits give low values; B-score at 10 µM; hit rate 0.84% among 340,000;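 active = B-score under library mean minus 4 SD, starting fluorescence ratio at most library mean plus 5 SD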;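 note: more negative B-score means stronger inhibition of thallium flux through KCNK3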
# Target sequence (O14649 whole entry, looked up): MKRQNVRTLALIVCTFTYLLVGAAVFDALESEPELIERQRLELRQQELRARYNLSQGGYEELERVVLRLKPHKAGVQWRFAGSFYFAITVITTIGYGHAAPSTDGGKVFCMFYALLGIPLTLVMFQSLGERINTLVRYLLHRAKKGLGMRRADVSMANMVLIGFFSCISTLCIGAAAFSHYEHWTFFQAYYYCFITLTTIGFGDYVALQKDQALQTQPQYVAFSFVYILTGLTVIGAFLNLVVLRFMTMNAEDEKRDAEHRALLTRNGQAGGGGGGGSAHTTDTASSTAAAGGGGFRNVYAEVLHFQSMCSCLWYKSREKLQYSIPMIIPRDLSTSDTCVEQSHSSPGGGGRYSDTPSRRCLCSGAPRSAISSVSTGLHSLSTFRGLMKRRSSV
# Kir21 inh – inhibitors of mouse Kir2.1 inward-rectifier potassium channel; P35561; HEK293-Kir2.1, FluxOR thallium flux fluorescence; hits give low values; B-score at 10 µM; hit rate 0.85% among 310,000; AID 1672;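 active = fluorescence ratio B-score at or below minus 3 SD of library scores, with starting-brightness B-score within 2 SD, cut at about -4.2 in these data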;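 note: channel flux triggered by added potassium and thallium sulfate stimulus; B-score of peak minus minimum fluorescence over baseline after thallium stimulus; more negative B-score means stronger Kir2.1 block with less thallium influx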
# KCNQ1 pot – potentiators or activators of human KCNQ1 potassium channel | CHO-K1 KCNQ1, thallium flux FluxOR fluorescence; hits give high values | B-score at 10 µM | hit rate 0.35% among 310,000 | AID 2648;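 active = fluorescence ratio B-score, a plate-corrected score, at least three library SD, with initial intensity B-score within 5 SD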
#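 System: Stable KCNQ1 CHO-K1 line | Incubation: 90 min dye loading and 20 min compound exposure, both at room temperature | Measure: Ratio B score | Medium: Assay buffer for compound exposure, DMSO matched across wells | Compound dosing: Single-concentration screen | Probe or stimulus: K+/Tl+ depolarizing stimulus | Measured by: Kinetic FluxOR fluorescence, 10 s baseline plus 110 s post-stimulus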
# KCNK9 inh – human KCNK9 channel inhibition; hit rate 1.2% among 310,000; HEK293 KCNK9, FluxOR thallium flux fluorescence; hits give low values; B-score at 10 µM;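 active = ratio B-score over 3 SD below the library mean, with starting fluorescence within 5 SD of its mean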;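 note: negative B-score means less thallium flux so channel inhibition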
# hERG protect – hERG (human) protection from proarrhythmic block | activation (rescue from dofetilide block), less the hit threshold, % at 10 µM | AID 1511 | hit rate 0.51% among 310,000 | Q12809 | CHO-hERG, FluxOR thallium flux, dofetilide IC70 present;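 active = activation above the mean of controls blocked by dofetilide plus 5 SD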;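 note: thallium influx through hERG after potassium depolarization seen as dye fluorescence rise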
# KCNQ1 block – blocks the human KCNQ1 potassium channel | B-score at 10 µM | AID 2642 | CHO-K1 KCNQ1, FluxOR thallium flux fluorescence; hits give high values | P51787 | hit rate 1.3% among 310,000;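 active = compounds whose thallium flux B-score, printed positive for inhibition, exceeds three library SD while starting fluorescence stays within three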;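 note: channel opened by potassium depolarization with thallium stimulus after 20 min compound exposure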
# KCNK3 inh conf – confirmation of human KCNK3 two-pore domain potassium channel inhibitors; shares compounds with KCNK3 inh; CHO-KCNK3 thallium flux, FluxOR fluorescence; 0% buffer, 100% carvedilol maximal block; ratio percent of control, % at 10 µM; hit rate 99% among 2,400;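 active = ratio percent of control, averaged over triplicates, above buffer control mean plus 5 SD, cut at about 64% in these data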;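 note: ratio is the fluorescence rise from min to max over baseline after thallium stimulus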
# KCNK3 uninduced – activity in cells without induced KCNK3 expression; shares compounds with KCNK3 inh; non-induced KCNK3 parental cells, FluxOR thallium flux; hits give low values; thallium flux ratio (lower = more inhibition) at 10 µM; hit rate 40% among 2,400;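 active = thallium flux ratio, averaged over three wells, more than 5 SD below the buffer control mean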;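 note: host cells are CHO cells without KCNK3 induction; ratio is peak minus trough fluorescence over baseline then normalized to buffer controls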
# An asterisk follows results filed as active; i = inactive; · = no result shown. Hits are enriched below; roughly 3.8% of the tested compounds scored in any of these assays.
SMILES,KCNK3 inh,Kir21 inh,KCNQ1 pot,KCNK9 inh,hERG protect,KCNQ1 block,KCNK3 inh conf,KCNK3 uninduced
Cc1c(NS(=O)(=O)c2cc(C(=O)NCc3cccnc3)ccc2Cl)c(=O)n(-c2ccccc2)n1C,i,·,·,·,·,·,·,·
Cc1ccc2cc(CN(Cc3ccccc3)Cc3nnnn3C3CCCC3)c(=O)[nH]c2c1,-10*,0.2,i,i,-6,i,103*,0.15*
Cc1ccc(NC(=O)c2cc(C(C)(C)C)nn2Cc2ccccc2)cc1,-16*,0.48,i,i,-17,i,148*,i
CCN(CC)S(=O)(=O)c1ccc(C(=O)NNC(=O)C2COc3ccccc3O2)cc1 (stereo not given),i,·,·,·,·,·,·,·
COc1ccc(CN2CNc3c(c(=O)n(C)c(=O)n3C)C2)cc1,i,0.39,i,i,-3,i,·,·
Cc1nn2c(-c3cccc(NC(=O)c4ccco4)c3)nnc2c2ccccc12,-14*,0.31,i,i,-20,i,106*,i
O=C(COc1ccccc1)Nc1ccccc1N1CCCCC1,-11*,-1.4,i,i,-4,i,128*,i
COc1cc(/C=C2\C(=O)ON=C2c2ccccc2)cc(Cl)c1O,-8.9*,-10*,i,i,-43,i,115*,0.14*
CCOC(=O)C1C(c2ccc(O)c(O)c2)NC(=S)NC1(O)C(F)(F)F (stereo not given),i,1.1,i,i,-2,i,·,·
O=[N+]([O-])c1ccc(S(=O)(=O)Nc2nc3ccccc3nc2Nc2ccccc2)cc1,-11*,1.4,i,i,-9,i,107*,i
O=C(NCCn1cc(SCc2ccccc2)c2ccccc21)c1ccccc1F,-15*,-1.1,i,i,-23,8*,124*,0.15*
Cc1cc(C)c(C#N)c(SCC(=O)c2ccc(Cl)cc2Cl)n1,-10*,1.1,i,i,-3,i,108*,0.15*
CC(=O)c1ccc2c(c1)N(CCCN1CCC(CCO)CC1)c1ccccc1S2,i,·,·,·,·,·,·,·
Cc1ccc(OCC(=O)Nc2ccccc2N2CCCC2)c(C)c1,i,-0.23,i,i,-9,i,·,·
Cc1ccc(-n2c(C)cc(/C=N/Nc3ccc([N+](=O)[O-])cn3)c2C)cc1,-13*,-0.22,i,i,-3,i,0,i
CSc1nnc(CCNS(=O)(=O)c2ccccc2Br)n1C,i,1.9,i,i,-6,i,·,·
Cc1cccc(NC(=O)CCS(=O)(=O)c2cccc3nsnc23)c1C,i,-0.22,i,i,-8,i,·,·
CCOC(=O)/C(=C\c1ccc(N2CCC(c3ccccc3)=N2)cc1)C(C)=O,-12*,·,·,·,·,·,0,i
O=[N+]([O-])c1ccc(O)c(C2CCCCC2)c1,-11*,·,·,·,·,·,127*,0.14*
CC[N+](C)(CC)CCOC(=O)C1c2ccccc2Oc2ccccc21,i,·,·,·,·,·,·,·
CC(C)C(c1nnnn1Cc1ccccc1)N1CCc2ccccc2C1 (stereo not given),i,-0.56,i,i,-9,i,·,·
COc1ccc(CNc2nc3ccccc3n2C)c(OC)c1,i,-0.07,i,i,-11,i,·,·
CCN(CC)C(=O)Oc1nnc(SC(C)C)n1-c1ccc(Cl)cc1,-9.6*,-1.1,i,i,-10,i,86*,i
O=C(/C=C/c1ccc([N+](=O)[O-])cc1)NCCN1C(=O)S/C(=C\c2ccc(F)cc2)C1=O,i,-0.27,i,i,-12,i,·,·
O=C1/C(=C/c2cccnc2)Sc2ccccc21,-9.6*,-1.6,i,i,-6,i,102*,i
SMILES,KCNK3 inh,Kir21 inh,KCNQ1 pot,KCNK9 inh,hERG protect,KCNQ1 block,KCNK3 inh conf,KCNK3 uninduced
COc1ccccc1CN1CC(C(=O)N2CCOCC2)CCC1=O (stereo not given),i,0.53,i,i,-14,i,·,·
CN(Cc1ccccc1)C(=S)NC(=O)c1ccc(-c2ccccc2)cc1,i,-0.82,i,i,-2,i,·,·
CCN(Cc1ccc(OC)c(F)c1)C(=O)c1oc2ccccc2c1COC,-14*,-2.5,i,i,-8,i,94*,i
O=C(N/N=C/c1ccc[nH]1)c1cc(-c2ccc(Cl)cc2)nc2ccccc12,-9.1*,-0.61,i,i,-15,i,124*,0.12*
CN(C(=O)c1ccoc1)c1ccc2ccccc2c1,-10*,2.2,i,i,-8,i,55*,i
Cc1ccc(S(=O)(=O)N2CCN(c3ncnc4sccc34)CC2)cc1C,i,·,·,·,·,·,·,·
COCc1cc(C)nc(SCc2ccc(Br)cc2)c1C#N,-11*,0.14,i,i,-8,i,106*,i
COc1ccccc1NS(=O)(=O)c1cccc(NC(=O)c2sc3ccccc3c2Cl)c1,-9.1*,0.85,i,i,-12,i,96*,i
CCCc1cc(NCCCn2ccnc2)n2nc(C)c(-c3ccccc3)c2n1,-8.8*,-5.8,i,i,-22,i,109*,0.15*
COCCC(=O)N1CCC(Oc2ccc(C(=O)N(C)Cc3cc(C)no3)cc2)CC1,i,-0.02,i,i,-11,i,·,·
CCn1c(NCc2cc(Br)ccc2NS(=O)(=O)c2ccc(C)cc2)nc2ccccc21,-11*,-0.49,i,i,-9,6*,120*,i
Cc1sc2ncnc(N3CCC(C(=O)Nc4nc(-c5cccs5)cs4)CC3)c2c1C,-8.9*,0.57,i,i,-18,i,94*,i
Cc1ccc(NC(=S)N(C)C(c2ccccc2)c2ccccc2)cc1C,-9.1*,1.4,i,i,-8,i,134*,0.12*
Cc1ccccc1Oc1cc(NC(=O)CCCn2nc(C)c([N+](=O)[O-])c2C)cc([N+](=O)[O-])c1,-9.3*,1.3,i,i,-7,i,119*,i
O=C(Nc1ccc(Cl)c(Cl)c1)c1ccncc1,i,0.43,i,i,-11,i,·,·
